We go through four molecules from ChEMBL document CHEMBL3994569, “Synthesis, anti-varicella-zoster virus and anti-cytomegalovirus activity of quinazoline-2,4-diones containing isoxazolidine and phosphonate substructures” (Eur J Med Chem, 2017).

pEC50, pIC50: −log10 of the molar value.

In data set [1] the test system is HMEC-1. In words: Anti-proliferative activity against HMEC1 cells by coulter counter method. Format: ADME, cell-based, Homo sapiens. Summed up:
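HMEC-1 cells at 300,000–500,000 cells/mL, mixed 1:1 by volume with serial dilutions of test compound, incubated at 37 °C. Cell number counted by Coulter counter.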

The nature of data set [2]: (§1) Cytotoxicity against HEL cells infected with Cytomegalovirus assessed as alteration in cell morphology by microscopic method. Format: cell-based. Conditions: human, HEL cells infected with Cytomegalovirus. Summed up: (§2)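 In the HEL cultures used for the antiviral assays, cell morphology was examined microscopically across varying compound concentrations. MCC is the minimum concentration causing a microscopically detectable alteration of cell morphology.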

The nature of data set [3]: (§3) Cytotoxicity against HEL cells infected with Varicella-Zoster virus assessed as alteration in cell morphology by microscopic method. It is filed as cell-based. Conditions: human, HEL cells infected with Varicella-Zoster virus. Summed up: as §2
In data set [4] the test system is Human alphaherpesvirus 3. In words: Potency index, ratio of acyclovir EC50 to compound EC50 for thymidine kinase deficient Varicella-Zoster virus 07-1 infected in HEL cells assessed as reduction in virus plaque formation. Format: functional.
Data set [5] relates to Cytomegalovirus. As to the kind of experiment: Antiviral activity against Cytomegalovirus AD169 infected in HEL cells assessed as reduction in virus plaque formation. Format: functional, cell-based. The method, boiled down:
(§4)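 Confluent HEL fibroblast cultures infected with 100 PFU of HCMV and kept with varying compound concentrations. Plaques scored once plaque formation was complete in untreated infected controls.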

For data set [6], the system named is HEL. In words: (§5) Cytotoxicity against HEL cells infected with Varicella-Zoster virus assessed as growth inhibition. As to conditions: human, hel. It is filed as cell-based.
Data set [7] relates to L1210. As to the kind of experiment: Anti-proliferative activity against mouse L1210 cells measured after 48 hrs by coulter counter method. Conditions: Mus musculus, L1210, 48 h. It is filed as ADME, cell-based. The method, boiled down:
(§6)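 Cells at 300,000–500,000 cells/mL, combined 1:1 by volume with compound dilutions, incubated at 37 °C: L1210 for two days, CEM for three days, HeLa for four days. Cells counted by Coulter counter.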

For data set [8], the system named is Human alphaherpesvirus 3. As to the kind of experiment: Antiviral activity against thymidine kinase expressing Varicella-Zoster virus OKA infected in HEL cells assessed as reduction in virus plaque formation. It is filed as functional, cell-based, strain Oka vaccine. The method, boiled down: (§7)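 Confluent HEL fibroblast cultures were infected with VZV at an input of 100 PFU and incubated with varying compound concentrations. Plaques were counted once plaque formation was complete in untreated infected controls.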

The subject of data set [9] is HeLa. As to the kind of experiment: Anti-proliferative activity against human HeLa cells measured after 4 days by coulter counter method. It is filed as ADME, cell-based. Summed up:
as §6

Data set [10] relates to CCRF-CEM. As to the kind of experiment: Anti-proliferative activity against human CEM cells measured after 72 hrs by coulter counter method. It is filed as ADME, cell-based. Summed up: as §6
Data set [11] has as its system Cytomegalovirus. In words: Antiviral activity against Cytomegalovirus Davis infected in HEL cells assessed as reduction in virus plaque formation. It is filed as functional, cell-based. Summed up: as §4
The test system of data set [12] is HEL. As to the kind of experiment: Cytotoxicity against HEL cells infected with Cytomegalovirus assessed as growth inhibition. It is filed as cell-based. Conditions: human.
The subject of data set [13] is Human alphaherpesvirus 3. In words: Antiviral activity against thymidine kinase deficient Varicella-Zoster virus 07-1 infected in HEL cells assessed as reduction in virus plaque formation. Format: functional, cell-based. The method, boiled down: as §7
The nature of data set [14]: as §5. Format: cell-based. As to conditions: human, HEL cells infected with Varicella-Zoster virus.
In data set [15] the test system is HEL. The data set is described as §1. Format: cell-based. As to conditions: human, hel. The method, boiled down: as §2
For data set [16], the system named is HEL. The description is as §3. Format: cell-based. As to conditions: human, hel. Summed up:
as §2

For data set [17], the system named is Human alphaherpesvirus 2. As to the kind of experiment: Antiviral activity against Herpes simplex virus 2 G infected in HEL cells assessed as reduction in virus-induced cytopathogenicity. Format: functional, cell-based. As to conditions: Human alphaherpesvirus 2, strain G.
Data set [18] deals with Human adenovirus 2. As to the kind of experiment: Antiviral activity against Human adenovirus 2 infected in HEL cells assessed as reduction in virus-induced cytopathogenicity. It is filed as functional, cell-based. Conditions: Human mastadenovirus C. Summed up: (§8)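 Confluent HEL fibroblast monolayers were infected with 100 CCID50 of virus and incubated with varying concentrations of compound. Cytopathicity was scored once it was complete in untreated infected controls.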

Data set [19] relates to Human alphaherpesvirus 1. As to the kind of experiment: Antiviral activity against thymidine kinase-deficient acyclovir-resistant Herpes simplex virus 1 KOS infected in HEL cells assessed as reduction in virus-induced cytopathogenicity. Format: functional, cell-based. Conditions: Human alphaherpesvirus 1, KOS. The method, boiled down: as §8
Data set [20] deals with Human alphaherpesvirus 1. As to the kind of experiment: Antiviral activity against Herpes simplex virus 1 KOS infected in HEL cells assessed as reduction in virus-induced cytopathogenicity. It is filed as functional, cell-based. Conditions: Human alphaherpesvirus 1, KOS. The method, boiled down:
as §8

Data set [21] can be described thus: Cytotoxicity against virus infected HEL cells assessed as alteration in cell morphology by microscopic method. Format: cell-based. As to conditions: human. Summed up: as §2
[22] abbreviates: Human betaherpesvirus 5, AD169, HEL.
Setting [23] is: Human betaherpesvirus 5, Davis, HEL.
[24] abbreviates: Human alphaherpesvirus 3, 07-1, HEL.

Regarding `CCOP(=O)(OCC)C1CC(Cn2c(=O)n(Cc3ccccc3F)c(=O)c3ccccc32)ON1Cc1ccccc1` (stereo unspecified), the pIC50 was 4.64 in data set [1] (Homo sapiens, HMEC-1); 4.77 in data set [7]; 4.77 in [9] (Homo sapiens, HeLa, 96 h); 4.70 in data set [10] (Homo sapiens, CCRF-CEM, 72 h). In addition, the MCC in data set [2] and in [3] was 100 µM in each case. Besides, the “Ratio EC50” value in [4] is 10 - 14. Also, the pEC50 in [5] (setting [22]) was 5.05; in data set [8] (Human alphaherpesvirus 3, strain Oka vaccine, HEL) it was 5.33; in [11] (setting [23]), not above 5.19; in [13] (setting [24]), 5.29. Besides, the CC50 in data set [6] and in data set [12] was 11.8 µM in each case.
On to `CCOP(=O)(OCC)C1CC(Cn2c(=O)n(Cc3ccccc3)c(=O)c3ccccc32)ON1Cc1ccccc1` (mixture of isomers; cis), for which the pIC50 in [1] (Homo sapiens, HMEC-1) was 4.55; in data set [7] it was 4.74; in [9] (hela) it was 4.48; in data set [10] (Homo sapiens, CCRF-CEM, 72 h), 5.00. Also, the MCC in [2] and in data set [3] was 100 µM each time. For the same molecule, the pEC50 in data set [5] is not above 5.52; in [8], 5.14; in data set [11], 5.19; in data set [13] (setting [24]) it was 4.88. In addition, the CC50 in data set [14] and in data set [12] was 9 µM each time.
Turning to `CCOP(=O)(OCC)C1CC(Cn2c(=O)n(Cc3ccc(F)cc3)c(=O)c3ccccc32)ON1Cc1ccccc1` (mixture of isomers; trans), the pIC50 in [1] (hmec-1) is 4.59; in data set [9] (hela), 4.74; in data set [10] (ccrf-cem), 4.89. Also, the MCC in data set [15] and in data set [16] was 100 µM each time. Moreover, in data set [4], the “Ratio EC50” value is 10 - 14. Moreover, the pEC50 is not above 5.19 in [5], 5.52 in data set [8], 5.05 in data set [11] and 5.44 in data set [13]. Also, the CC50 in data set [6] and in [12] was 6.6 µM throughout.
Take `Nc1ccn(C[C@@H](CO)OCP(=O)(O)O)c(=O)n1` [CIDOFOVIR]: the MCC in data set [2] is more than 300 µM; in data set [21], more than 250 µM. Moreover, the pEC50 is 5.70 in data set [17]; 5.84 in [5] (setting [22]); 5.00 in data set [18]; 5.42 in data set [19]; 5.70 in data set [20]; 6.09 in [11] (setting [23]). The CC50 in [12] is more than 300 µM.
